Assays:
[1] = tested on: Mus musculus; test: T/C(100) represents the ratio of the survival time of treated to control animals x 100(daily dosage 60 mg/kg); format: functional
[2] = tested on: L1210; test: Compound was tested for inhibition of L1210 cells growth in culture.; format: functional, cell-based; conditions: Mus musculus
In short: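 L1210 cells seeded at 2000/well; test agents added 24 h later at various concentrations (at least five per agent). Growth read colorimetrically after adding phenazine methosulfate, with 2-3 h incubation at 37 °C and reading at 492 nm. IC50 is the concentration giving 50% growth inhibition.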

[3] = biological target: T1, Ribonucleoside-diphosphate reductase subunit M2 (Homo sapiens, UniProt P31350); test: Inhibitory activity against CDP reductase.
T1 sequence (P31350 whole entry): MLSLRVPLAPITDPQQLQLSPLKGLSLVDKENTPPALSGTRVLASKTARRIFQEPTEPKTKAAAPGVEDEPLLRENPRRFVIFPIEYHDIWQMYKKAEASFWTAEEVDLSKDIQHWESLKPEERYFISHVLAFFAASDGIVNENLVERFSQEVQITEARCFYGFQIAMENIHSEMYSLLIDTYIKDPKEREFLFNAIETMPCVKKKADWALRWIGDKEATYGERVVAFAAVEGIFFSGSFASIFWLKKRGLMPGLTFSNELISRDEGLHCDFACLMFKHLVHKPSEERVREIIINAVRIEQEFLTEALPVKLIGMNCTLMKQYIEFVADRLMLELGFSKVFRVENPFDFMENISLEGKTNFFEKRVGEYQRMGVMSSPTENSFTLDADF
In short: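 Ribonucleoside diphosphate reductase prepared as non-heme iron and effector-binding subunits. IC50 is 50% inhibition, the mean of two separate determinations.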

[4] = tested on: Mus musculus; test: Average change in body weight from onset to termination of therapy(daily dosage 40 mg/kg); format: functional
[5] = tested on: Mus musculus; test: Average survival time includes only those mice that died prior to day 60(daily dosage 40 mg/kg); format: functional
[6] = organism: Mus musculus; test: Long time survivors(out of 5) are the number of mice that survived for > 60 days relative to the total number of treated mice; format: functional
[7] = tested on: Mus musculus; test: Average survival time includes only those mice that died prior to day 60(daily dosage 40 mg/kg)
[8] = tested on: Mus musculus; test: T/C(100) represents the ratio of the survival time of treated to control animals x 100(daily dosage 40 mg/kg); format: functional
[9] = tested on: Mus musculus; test: Average survival time includes only those mice that died prior to day 80(daily dosage 40 mg/kg); format: functional
[10] = tested on: Mus musculus; test: T/C(100) represents the ratio of the survival time of treated to control animals x 100(daily dosage 80 mg/kg); format: functional
[11] = tested on: Mus musculus; test: Average survival time includes only those mice that died prior to day 60(daily dosage 80 mg/kg)
[12] = tested on: Mus musculus; test: Average survival time includes only those mice that died prior to day 60(daily dosage 60 mg/kg)
[13] = dose 60 mg/kg, in the assay text read “daily dosage 60 mg/kg” for “daily dosage 40 mg/kg”
[14] = dose 80 mg/kg, in the assay text read “daily dosage 80 mg/kg” for “daily dosage 40 mg/kg”

SMILES: N/C(S)=N/N=C/c1ncc(N)cc1N
- T/C [1]: 135
- IC50 [2]: 1.1 µM
- IC50 [3]: 9 µM
- Weight [4, 13]: -17.1%
- Average survival [5]: 10.8 days
- Survivors [6]: 2

SMILES: CNc1ccc(/C=N/N=C(/N)S)nc1
- T/C [1]: 223
- IC50 [2]: 2.4 µM
- IC50 [3]: 1.3 µM
- Weight [4, 13]: -4.4%
- Average survival [5]: 17.8 days
- Survivors [6]: 0

SMILES: N/C(S)=N/N=C/c1cc(CN2CCOCC2)c(N)cn1
- IC50 [2]: > 10 µM
- Average survival [7]: 10 days
- T/C [8]: 125
- IC50 [3]: 11 µM
- Weight ([4]; dose 40 mg/kg): -3.5%
- Survivors [6]: 0

SMILES: NCc1ccc(/C=N/N=C(/N)S)nc1
- IC50 [2]: 2.1 µM
- IC50 [3]: 2.5 µM
- Average survival [9]: 13.4 days
- Weight [4, 14]: -2.4%
- Survivors [6]: 1
- T/C [10]: 168

SMILES: CCNc1ccc(/C=N/N=C(/N)S)nc1
- IC50 [2]: 3.4 µM
- IC50 [3]: 1 µM
- Weight [4, 14]: -3.4%
- Survivors [6]: 0
- Average survival [11]: 16.3 days
- T/C [10]: 204

SMILES: C=CCNc1cccnc1/C=N/N=C(/N)S
- IC50 [2]: > 10 µM
- IC50 [3]: 1.7 µM
- Weight [4, 14]: -2.6%
- Survivors [6]: 0
- Average survival [11]: 10.1 days
- T/C [10]: 126

SMILES: C=CCNc1ccc(/C=N/N=C(/N)S)nc1
- T/C [1]: 215
- IC50 [2]: 4.4 µM
- IC50 [3]: 1.4 µM
- Average survival [5]: 17.2 days
- Survivors [6]: 0

SMILES: CCCNc1ccc(/C=N/N=C(/N)S)nc1
- T/C [1]: 146
- IC50 [2]: 5.1 µM
- IC50 [3]: 1.4 µM
- Weight [4, 13]: -5.2%
- Survivors [6]: 0
- Average survival [12]: 11.7 days

SMILES: CNc1cccnc1/C=N/N=C(/N)S
- IC50 [2]: 1.5 µM
- Average survival [7]: 11.8 days
- T/C [8]: 148
- IC50 [3]: 1 µM
- Weight ([4]; dose 40 mg/kg): -2.9%
- Survivors [6]: 0

SMILES: CCCCNc1ccc(/C=N/N=C(/N)S)nc1
- IC50 [2]: 7.8 µM
- Average survival [7]: 9.2 days
- T/C [8]: 115
- IC50 [3]: 2.5 µM
- Weight ([4]; dose 40 mg/kg): -4%
- Survivors [6]: 0

From ChEMBL document CHEMBL1129788, “Synthesis and biological activity of 3- and 5-amino derivatives of pyridine-2-carboxaldehyde thiosemicarbazone” (J Med Chem, 1996)
